In ChEMBL document CHEMBL1132971, “New azolidinediones as inhibitors of protein tyrosine phosphatase 1B with antihyperglycemic properties” (J Med Chem, 2000):
Active and inactive are the calls of the source. The calls are words filed in the database; no cut-off is given here.

Tests used:
[1] = target: T1, Tyrosine-protein phosphatase non-receptor type 1 (Rattus norvegicus, UniProt P20417); test: Inhibition of PTPase activity in rat hepatic membrane at a concentration of 50 uM using pNPP as the substrate; type: cell membranes, Liver
T1 sequence (P20417 whole entry): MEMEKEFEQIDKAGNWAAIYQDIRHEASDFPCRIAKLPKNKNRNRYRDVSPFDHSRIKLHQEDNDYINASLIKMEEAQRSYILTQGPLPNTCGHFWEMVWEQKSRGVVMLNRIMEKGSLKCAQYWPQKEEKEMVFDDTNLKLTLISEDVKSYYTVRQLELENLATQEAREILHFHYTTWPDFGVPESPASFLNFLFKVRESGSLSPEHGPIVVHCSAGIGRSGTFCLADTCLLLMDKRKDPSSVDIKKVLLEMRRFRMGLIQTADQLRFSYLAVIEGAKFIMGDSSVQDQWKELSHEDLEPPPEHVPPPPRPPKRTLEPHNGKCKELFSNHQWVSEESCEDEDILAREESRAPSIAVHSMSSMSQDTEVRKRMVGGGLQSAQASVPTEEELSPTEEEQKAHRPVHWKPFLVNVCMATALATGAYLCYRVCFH
How it was run: (§1)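 Liver membranes from male Sprague-Dawley rats (100-150 g), about 30 µg protein per well. Preincubated 10 min at 37 °C with compound in 1.25% DMSO in 50 mM HEPES pH 7.4. Then 6.33 mM pNPP for 30 min at 37 °C, stopped with NaOH. p-Nitrophenol read at 410 nm. Run in triplicate. Reported as percent of untreated control.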

[2] = target: T1, Tyrosine-protein phosphatase non-receptor type 1; test: Inhibition of PTPase activity using recombinant r-PTP1B as the enzyme and IR-triphosphopeptide as substrate
How it was run: (§2)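 Rat recombinant PTP1B in 33 mM TRIS-HCl, 2 mM EDTA, 50 mM β-mercaptoethanol, pH 7.4 (about 1000-2000 nmol/min/mg). Preincubated 10 min at 37 °C with or without compound in HEPES buffer pH 7.4. Released phosphate read by malachite green-ammonium molybdate at 650 nm against a phosphate standard. Quadruplicates. IC50 by four-parameter logistic fit.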

Mus musculus [3] = test: Evaluated in vivo for their ability to decrease plasma glucose levels in diabetic C57BL/KsJ db/db mouse at a dose 100 mg/kg/day. *p indicates <0.05; type: functional
How it was run: (§3)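 Mice dosed orally once daily for 4 days; plasma glucose and insulin measured and expressed as percent change versus a vehicle-treated group (mean ± SE, 4-6 mice/group). NS is generally less than -15% change. Significance is versus vehicle-treated mice.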

[4] = target: T2, Tyrosine-protein phosphatase non-receptor type 1 (Mus musculus) (UniProt P35821); test: In vivo ability to decrease plasma glucose levels in diabetic C57BL/KsJ ob/ob mouse at a dose 100 mg/kg/day; type: functional, organism-based
T2 sequence (whole entry): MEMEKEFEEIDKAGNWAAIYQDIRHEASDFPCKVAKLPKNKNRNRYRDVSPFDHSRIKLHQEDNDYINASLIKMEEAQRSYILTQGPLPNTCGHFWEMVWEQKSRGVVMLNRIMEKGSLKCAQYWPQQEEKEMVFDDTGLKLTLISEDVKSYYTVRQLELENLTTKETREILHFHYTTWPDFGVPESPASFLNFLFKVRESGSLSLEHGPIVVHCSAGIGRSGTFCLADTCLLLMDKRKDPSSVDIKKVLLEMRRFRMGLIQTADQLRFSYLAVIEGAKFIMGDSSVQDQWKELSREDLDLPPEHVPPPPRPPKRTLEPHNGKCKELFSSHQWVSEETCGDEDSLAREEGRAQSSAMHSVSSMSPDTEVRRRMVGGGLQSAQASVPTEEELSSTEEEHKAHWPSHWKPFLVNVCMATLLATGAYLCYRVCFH
How it was run: (§4)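 Diabetic db/db or ob/ob mice dosed orally once daily for 4 days. Plasma glucose and insulin reported as percent change from a vehicle-treated group. 4-6 mice per group. Significance set at p < 0.05 or p < 0.01 versus vehicle; NS means generally less than -15% change.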

[5] = target: T3, Tyrosine-protein phosphatase non-receptor type 1 (Rattus norvegicus) (UniProt P20417); test: Inhibition of PTPase (PTP1B) activity in rat hepatic membrane at 50 uM concentration, using pNPP as the substrate; type: cell membranes; details: Liver; how it was run: as §1
T3 sequence (whole entry): T1 sequence (P20417 whole entry)

[6] = target: T2, Tyrosine-protein phosphatase non-receptor type 1 (Mus musculus); test: Ability to decrease plasma insulin levels in mouse at a dose 100 mg/kg/day; type: functional, organism-based; how it was run: as §4
Mus musculus [7] = test: Evaluated for their ability to decrease plasma insulin levels in mouse at a dose 100 mg/kg/day. **p indicates <0.01; type: functional; how it was run: as §3
Mus musculus [8] = test: Evaluated in vivo for their ability to decrease plasma glucose levels in diabetic C57BL/KsJ ob/ob mouse at a dose 100 mg/kg/day.; type: functional; how it was run: as §3
[9] = target: T3, Tyrosine-protein phosphatase non-receptor type 1 (Rattus norvegicus); test: Inhibition of PTPase activity using recombinant r-PTP1B as the enzyme and IR-triphosphopeptide as substrate at 50 uM; how it was run: as §2
[10] = target: T4, Tyrosine-protein phosphatase non-receptor type 1 (Homo sapiens, UniProt P18031); test: Concentration required to inhibit PTPase activity, recombinant Protein Tyrosine Phosphatase 1b as the enzyme; how it was run: as §2
T4 sequence (P18031 whole entry): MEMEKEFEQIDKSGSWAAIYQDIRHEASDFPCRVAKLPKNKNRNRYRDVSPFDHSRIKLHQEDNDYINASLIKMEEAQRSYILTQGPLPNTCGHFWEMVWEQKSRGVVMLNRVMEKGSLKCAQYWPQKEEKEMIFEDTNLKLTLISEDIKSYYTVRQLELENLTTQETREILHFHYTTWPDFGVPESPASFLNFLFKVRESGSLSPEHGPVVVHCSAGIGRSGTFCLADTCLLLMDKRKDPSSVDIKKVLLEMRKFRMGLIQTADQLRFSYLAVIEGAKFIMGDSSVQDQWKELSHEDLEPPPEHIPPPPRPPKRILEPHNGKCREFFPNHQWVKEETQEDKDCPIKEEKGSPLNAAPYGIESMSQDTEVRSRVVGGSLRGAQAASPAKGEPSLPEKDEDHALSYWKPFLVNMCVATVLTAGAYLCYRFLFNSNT

Mus musculus [11] = test: Evaluated in vivo for their ability to decrease plasma glucose levels in diabetic C57BL/KsJ ob/ob mouse at a dose 100 mg/kg/day, **p indicates <0.01; type: functional; how it was run: as §3
Mus musculus [12] = test: Evaluated in vivo for their ability to decrease plasma glucose levels in diabetic C57BL/KsJ db/db mouse at a dose 100 mg/kg/day, *p indicates <0.05; type: functional; how it was run: as §3
Mus musculus [13] = test: Evaluated for their ability to decrease plasma insulin levels in mouse at a dose 100 mg/kg/day, **p indicates <0.01; type: functional; how it was run: as §4
[14] = target: T1, Tyrosine-protein phosphatase non-receptor type 1; test: Inhibition of PTPase activity using recombinant Protein-tyrosine phosphatase 1B and IR-triphosphopeptide as substrate; ND is no data.
Mus musculus [15] = test: Evaluated for their ability to decrease plasma insulin levels in mouse at a dose 100 mg/kg/day,**p indicates <0.01; type: functional; how it was run: as §3
[16] = target: T3, Tyrosine-protein phosphatase non-receptor type 1 (Rattus norvegicus); test: Inhibition of PTPase activity using recombinant r-PTP1B as the enzyme and IR-triphosphopeptide as substrate at 10 uM
How it was run: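 Recombinant rat PTP1B (human 321-aa form assayed the same way), activity about 1000-2000 nmol/min/mg, preincubated with compound for 10 min at 37 °C in HEPES pH 7.4. The reaction is started with 50 µM triphosphorylated insulin receptor 1142-1153 dodecapeptide and run 30 min at 37 °C. Released phosphate read by malachite green-molybdate at 650 nm, in quadruplicate. Result is percent inhibition versus control.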

Mus musculus [17] = test: Evaluated in vivo for their ability to decrease plasma glucose levels in diabetic C57BL/KsJ db/db mouse at a dose 100 mg/kg/day; NS=not significant; type: functional, organism-based; how it was run: as §4
Mus musculus [18] = test: Evaluated for their ability to decrease plasma insulin levels in mouse at a dose 100 mg/kg/day.([…]); type: functional; how it was run: as §4
Mus musculus [19] = test: Evaluated in vivo for their ability to decrease plasma glucose levels in diabetic C57BL/KsJ db/db mouse at a dose 100 mg/kg/day.([…]); type: functional; how it was run: as §4
[20] = target: T3, Tyrosine-protein phosphatase non-receptor type 1 (Rattus norvegicus); test: IC50 for PTPase activity, recombinant r-PTP1B as the enzyme .

Compound `CCCCc1oc2ccccc2c1COc1cccc(/C(C)=C/Cn2oc(=O)[nH]c2=O)c1` has an Inhibition % [1] of 33% and an IC50 [2] of 2700 nM.
With `C/C(=C\CC1OC(=O)NC1=O)c1cccc(OCc2nc(-c3ccc(OC(F)(F)F)cc3)oc2C)c1` (stereo not given) the Decrease (Mus musculus [3]) was 40%, the Decrease [4] was “Not significant” and the inhibition [5] was 27%. The IC50 [2] was 46000 nM and the Decrease [6] was “Not significant”.
`Cc1oc(-c2ccc(C(F)(F)F)cc2)nc1COc1cccc(/C(=C/Cn2oc(=O)[nH]c2=O)Cc2ccccc2)c1` showed a Decrease (Mus musculus [7]) of 46%, a Decrease (Mus musculus [8]) of 23% and an inhibition [9] of 0.8%.
In the case of `CCCC/C(=C\Cn1oc(=O)[nH]c1=O)c1cccc(OCc2nc(-c3ccc(C(F)(F)F)cc3)oc2-c2ccccc2)c1`, the inhibition [5] is reported as 76% and the IC50 [10] is reported as 370 nM.
Work on `CCCC/C(=C\Cn1oc(=O)n(CC(=O)O)c1=O)c1cccc(OCc2cc(Cl)cc(Cl)c2)c1` yielded an inhibition [5] of 31% and an IC50 [10] of 48000 nM.
Compound `C/C(=C\Cn1oc(=O)[nH]c1=O)c1cccc(OCc2nc(-c3ccccc3)oc2C)c1` (stereo in doubt; 67) has a Decrease (Mus musculus [11]) of 30%, a Decrease (Mus musculus [12]) of 28% and a Decrease (Mus musculus [13]) of 75%. The IC50 [14] was “Not significant”.
For `CCCC/C(=C\Cn1oc(=O)[nH]c1=O)c1cccc(Oc2cc(Cl)cc(Cl)c2)c1`, the Inhibition % [1] was 23% and the IC50 [2] was 1600 nM.
Work on `Cc1oc(-c2ccc(C(F)(F)F)cc2)nc1COc1cccc(C#CC(C)n2oc(=O)[nH]c2=O)c1` (stereo not given) yielded a Decrease (Mus musculus [15]) of 91%, a Decrease (Mus musculus [3]) of 30% and a Decrease (Mus musculus [11]) of 32%. The inhibition [5] was 56% and the inhibition [16] was 47%.
`Cc1oc(-c2ccc(C(F)(F)F)cc2)nc1COc1cccc(/C(=C/Cn2oc(=O)[nH]c2=O)c2ccc(Cl)cc2)c1` was tested, and the Decrease [4] was “Not significant”, the Inhibition % [1] was 27% and the inhibition [9] was 1.4%. The Decrease [6] was “Not significant”.
`C/C(=C\CC1SC(=O)NC1=O)c1cccc(OCc2nc(-c3ccccc3)oc2C)c1` (stereo not given) was tested, and the inhibition [5] was 5% and the Decrease (Mus musculus [17]) was “inactive”.
Work on `Cc1oc(-c2ccc(C(F)(F)F)cc2)nc1COc1cccc(/C(I)=C/Cn2oc(=O)[nH]c2=O)c1` yielded an inhibition [5] of 51%, a Decrease (Mus musculus [18]) of 64% and a Decrease (Mus musculus [19]) of 38%. It also gave an IC50 [20] of 1800 nM.
